Experiment [1] has as its system HepG2. Put plainly: Cytotoxicity against human HepG2 cells assessed as cell growth inhibition after 48 hrs by MTT assay. The class given is functional, cell-based. The conditions noted are these: HepG2, 48 h. In short, it runs like this:
(§1)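 Adherent cells seeded at 5000/well, left 16−24 h, then exposed 48 h at 37 °C, 5% CO2 in RPMI with 10% FBS. Medium refreshed, MTT added for 4 h at 37 °C, medium removed, formazan dissolved in DMSO, OD570 read. IC50 taken as concentration inhibiting growth by 50%; triplicate.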
In general terms: Tetrazolium dyes change colour on reduction, which living cells bring about.

For experiment [2], the system named is ECa-109 cell line. Put plainly: Cytotoxicity against human ECA109 cells assessed as cell growth inhibition after 48 hrs by MTT assay. The class given is functional, cell-based. Particulars: ECa-109, 48 h. In short, it runs like this:
as §1

Experiment [3] concerns A549. Put plainly: Cytotoxicity against human A549 cells assessed as cell growth inhibition after 48 hrs by MTT assay. The class given is functional, cell-based. The conditions noted are these: A549, 48 h. The method in brief: as §1
Experiment [4] deals with K562. The experiment in a line: Cytotoxicity against human K562 cells assessed as cell growth inhibition after 48 hrs by MTT assay. The class given is functional, cell-based. Particulars: K562, 48 h. In short, it runs like this: (§2)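 Suspension cells seeded at 5000/well (HL-60 in IMDM, K562 in RPMI, both with 10% FBS) and treated. MTT then added for 4 h at 37 °C; plates centrifuged at 3000 rpm for 30 min, medium removed, DMSO added, OD570 read. IC50 taken as concentration giving 50% growth inhibition; triplicate.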

Experiment [5] concerns HL-60. The experiment in a line: Cytotoxicity against human HL60 cells assessed as cell growth inhibition after 48 hrs by MTT assay. The conditions noted are these: HL-60, 48 h. The class given is functional, cell-based. The method in brief:
as §2

In experiment [6] the test system is L02. Put plainly: Cytotoxicity against human HL-7702 cells assessed as cell growth inhibition after 48 hrs by MTT assay. The class given is cell-based. Particulars: L02, 48 h. The method in brief:
as §1

Our source for the IC50 values is ChEMBL document CHEMBL4011654, “Mitochondria-Targeted Lupane Triterpenoid Derivatives and Their Selective Apoptosis-Inducing Anticancer Mechanisms” (J Med Chem, 2017).

pIC50: −log10 of the molar value. Bounds are passed on as bounds.

Take `C=C(C)[C@@H]1CC[C@]2(C(=O)OCC)CC[C@]3(C)[C@H](CC[C@@H]4[C@@]5(C)CC[C@H](OC(=O)CCCC[P+](c6ccccc6)(c6ccccc6)c6ccccc6)C(C)(C)[C@@H]5CC[C@]43C)[C@@H]12`: the pIC50 (as a rule, the negative decadic logarithm of the IC50, by convention in mol/L) in experiment [1] is 5.34; in experiment [2], 5.22; in experiment [3], 5.32; in experiment [4] it was 5.39; in experiment [5] it was 5.56; in experiment [6], 5.11.
With `C=C(C)[C@@H]1CC[C@]2(COC(=O)CCCC[P+](c3ccccc3)(c3ccccc3)c3ccccc3)CC[C@]3(C)[C@H](CC[C@@H]4[C@@]5(C)CC[C@H](OC=O)C(C)(C)[C@@H]5CC[C@]43C)[C@@H]12`, the pIC50 was 5.95 in experiment [1]; 6.02 in experiment [2]; 5.96 in experiment [3]; 6.09 in experiment [4]; 6.15 in experiment [5]; 5.08 in experiment [6].
As to `O=C(O)CCCC[P+](c1ccccc1)(c1ccccc1)c1ccccc1`, the pIC50 was 3.80 in experiment [1]; 3.95 in experiment [2]; 3.76 in experiment [3]; under 3.70 in experiment [4]; 3.93 in experiment [5]; under 3.70 in experiment [6].
On to `C=C(C)[C@@H]1CC[C@]2(C(=O)O)CC[C@]3(C)[C@H](CC[C@@H]4[C@@]5(C)CC[C@H](O)C(C)(C)[C@@H]5CC[C@]43C)[C@@H]12` [BETULINIC ACID], for which the pIC50 is 4.60 in experiment [1]; 4.55 in experiment [2]; 4.77 in experiment [3]; 4.66 in experiment [4]; 4.73 in experiment [5]; 4.46 in experiment [6].
